This is a sample that favours compounds with a hit; in the whole collection about 4.7% have one here.
ADAM10 inh: inhibits human ADAM10. O14672. recombinant ADAM10, EDANS/DABCYL FRET peptide cleavage, 3 h. inhibition, % at 7 µM. actives 0.62% (n = 370,000). AID 720582;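 active means inhibition above a per-campaign cutoff equal to the mean of compounds falling between control-based bounds plus 3 SD, cut at about 20% in these data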
Target sequence (O14672 214-748 limits assumed): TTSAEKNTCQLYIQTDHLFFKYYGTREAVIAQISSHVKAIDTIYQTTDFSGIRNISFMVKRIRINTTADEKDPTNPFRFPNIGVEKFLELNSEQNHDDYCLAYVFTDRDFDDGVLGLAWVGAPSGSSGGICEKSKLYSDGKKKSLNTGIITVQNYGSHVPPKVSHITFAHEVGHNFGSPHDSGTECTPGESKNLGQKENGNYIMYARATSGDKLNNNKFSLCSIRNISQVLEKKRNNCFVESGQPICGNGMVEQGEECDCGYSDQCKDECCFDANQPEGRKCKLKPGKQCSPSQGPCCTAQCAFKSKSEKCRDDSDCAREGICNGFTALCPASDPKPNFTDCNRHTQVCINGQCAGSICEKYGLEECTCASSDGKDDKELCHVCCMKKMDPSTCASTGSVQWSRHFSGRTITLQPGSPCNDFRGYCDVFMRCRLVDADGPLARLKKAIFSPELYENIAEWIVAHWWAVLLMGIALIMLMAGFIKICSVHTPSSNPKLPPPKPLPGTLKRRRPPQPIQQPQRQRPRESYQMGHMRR
ADAM17 inh: ADAM17 inhibition, QFRET primary screen | recombinant ADAM17, EDANS/DABCYL FRET peptide cleavage | inhibition, % at 6.95 µM | actives 0.83% (n = 370,000) | AID 720648;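 active means inhibition above the mean of compounds lying between control limits plus 3 SD, set per campaign, cut at about 8.5% in these data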
MT1-MMP act inh: MT1-MMP (human) activation inhibition; HT1080 RFP-PRO-GFP cells, GFP/RFP ratio fluorescence, overnight; percent of plate control window, DMSO zero; GFP/RFP ratio change, % at 20 µM; actives 0.061% (n = 360,000); AID 651647;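 active means GFP/RFP ratio change of at least 30% with cell ATP level not reduced by more than half and red fluorescence within 50% of control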
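Assay system: RFP-PRO-GFP reporter HT1080 cells; read-out basis: GFP/RFP fluorescence ratio; benchmarks: DMSO wells and RFP-L50D-GFP cells; doses: 20 µM single dose, 1% DMSO; schedule: overnight cell settling, then overnight compound exposure, 37 °C, 5% CO2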
MPTP inh: inhibitors of mitochondrial permeability transition pore. isolated mouse mitochondria, Ca2+ swelling absorbance, 30 min. inhibition, % at 10 µM. actives 1.4% (n = 360,000). AID 602449;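 active means inhibition of 50% or more, scaled per plate between neutral and stimulator controls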
SKN-1 inh: blocks SKN-1 activity in C. elegans; actives 0.49% (n = 360,000); C. elegans VP596 Pgst-4::GFP/RFP ratio, acrylamide-induced, 24 h; inhibition, % at 21.8 µM;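 active means interference check ratio from 0.5 to 1.5 plus GFP to RFP signal ratio inhibition reaching or exceeding a fixed threshold, cut at about 30% in these data, passing the limit was not always enough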
GRIN3A LBD mod: NR3A (human) ligand-binding domain modulation; NR3A LBD differential scanning fluorimetry, Tm shift; 0% = protein alone, 100% = glycine-bound protein; actives 2.5% (n = 340,000); AID 1259313; Tm shift relative to glycine control, % at 25 µM;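 active means melting temperature shift of at least 10% of the positive control shift, at one fixed dose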
Numbers stand for hits; – = inactive; · = no result shown.

SMILES | ADAM10 inh | ADAM17 inh | MT1-MMP act inh | MPTP inh | SKN-1 inh | GRIN3A LBD mod
CCOc1ccc(CCNC(=O)Cn2ncn3nc(-c4ccc(OC)cc4)cc3c2=O)cc1 | – | – | – | – | – | –
CCCN=C1N(CC)C[C@@H]2[C@@H]3C(=O)N(Cc4ccccc4)C(=O)[C@@H]3[C@](Cc3ccccc3)(C(=O)OC)N12 | – | – | – | – | – | 12.7
O=C(/C=C\c1cn(-c2ccccc2)nc1-c1ccccc1)Nc1nccs1 | – | – | – | – | – | 28
c1ccc(-c2ccc(-c3ccncn3)cc2)cc1 | – | – | – | – | 56 | –
CC1CCN(S(=O)(=O)c2cccc(C(=O)Nc3nncs3)c2)CC1 | – | – | – | – | – | 17
CCOC(=O)c1cc2sccc2n1CC(=O)OC | – | – | – | – | – | –
CC(C)CNC(=O)c1cccc2c(-c3ccc(F)c(F)c3)coc12 | – | – | – | – | – | ·
O=C(Cn1nnc(-c2ccccc2NC(=O)c2cccs2)n1)Nc1ccccc1 | – | – | – | – | – | 22
COC(=O)N/N=C/c1ccc(OC(=O)/C=C/c2ccco2)cc1 | – | – | – | – | – | 11
CCOC(=O)c1ccccc1NC(=O)Cc1ccccc1OC | – | – | – | – | 50 | –
CC(C)c1ccc(-c2cc(C(=O)N3CCOCC3)c3cc(Br)ccc3n2)cc1 | – | – | – | – | – | 18.6
CCOC(=O)c1ccc(NC(=O)c2ccccc2[N+](=O)[O-])cc1 | – | – | – | – | – | –
CCOC(=O)COc1ccc(S(=O)(=O)Nc2ccc3c(c2)OCO3)cc1 | – | – | – | – | – | 14
COc1ccccc1C(CNC(=O)CNC(=O)c1ccc(C)c(C)c1)N1CCCC1 (stereo not drawn) | – | – | – | – | – | –
O=[N+]([O-])c1cc(Cl)ccc1NCCNc1ncc(C(F)(F)F)cc1Cl | – | – | – | – | – | 14.3
O=C(Nc1cccc(O)c1)c1cc(-c2ccccc2Cl)on1 | – | – | – | – | – | 29.9
COc1ccc(OCC(=O)N/N=C(\C)c2cccs2)cc1 | – | – | – | – | – | –
Cc1csc(SCC(=O)N2CCN(S(=O)(=O)c3ccccc3)CC2)n1 | – | – | – | – | – | –
COc1cccc(N=Nc2ccc3cccnc3c2O)c1 | – | – | – | – | – | –
CCn1c(SCC(=O)Nc2ccc(NC(=O)c3cccs3)cc2)nnc1-c1cccnc1 | – | – | – | – | 35 | 21
Cc1ccc(S(=O)(=O)N2CCN(C(=O)COC(=O)c3ccc(C(C)(C)C)cc3)CC2)c(C)c1 | – | – | – | – | – | –
COc1ccc(OCC(=O)Nc2cccc(-c3nc4ccccc4[nH]3)c2)cc1 | – | – | – | – | – | 20
C=CCNC(=O)C(C#N)c1nc2ccccc2nc1N1CCCCCC1 (stereo not drawn) | – | – | – | – | – | –
CCOC(=O)N1CCC(NCCNC(=O)c2ccccc2)CC1 | – | – | – | – | – | –
O=C(N/N=C/c1cccs1)c1cc(-c2ccc3ccccc3c2)n[nH]1 | – | – | – | – | – | 13.2
SMILES | ADAM10 inh | ADAM17 inh | MT1-MMP act inh | MPTP inh | SKN-1 inh | GRIN3A LBD mod
CCOC(=O)Nc1cccnc1Sc1ccc(Cl)cc1 | – | – | – | – | – | –
OCCN1CCN(CC(O)COCc2ccc3c(c2)OCO3)CC1 (stereo not drawn) | – | – | – | – | – | 11
CC1CCCCC1NC(=O)/C(C#N)=C/c1ccc2c(c1)OCCO2 (stereo not drawn) | · | · | · | · | · | 13
Cc1ccccc1/C=C/c1nc2ccccc2c(=O)n1Cc1ccccc1 | – | – | – | – | – | –
Brc1ccc(-c2nnc(-c3ccco3)o2)cc1 | – | – | – | – | 80.5 | –
CSC1=NSC2=NC(=O)/C(=C/c3coc4ccc(O)cc4c3=O)C(=N)N12 | – | – | – | – | – | 15
C[C@H]1CN(S(=O)(=O)c2ccc3c(c2)OCCO3)CCN1S(=O)(=O)c1c(F)cccc1F | – | – | – | – | – | –
CC/C(=N\NC(=O)c1nnn(-c2nonc2N)c1CN(C)c1ccccc1)c1ccccc1 | – | – | – | – | – | 242
N=C(N)SCc1ncccc1O | · | · | – | – | – | –
COc1ccc(NC(=O)N/C=C/c2ccc(Cl)cc2)cc1 | – | – | – | – | – | –
Cc1nnc2n(-c3ccccc3)c(=O)c3c4c(sc3n12)COC(C(C)C)C4 (stereo not drawn) | – | – | – | – | – | –
Cc1ccc(S(=O)(=O)NC(=O)COc2ccc([N+](=O)[O-])cc2)cc1 | – | – | – | – | – | 17
Cc1ccc(OCC(=O)N(Cc2ccc(N(C)C)cc2)C2CCS(=O)(=O)C2)cc1 (stereo not drawn) | – | – | – | – | – | 17
CC(=O)Nc1ccc(S(=O)(=O)Nc2nc3ccccc3nc2-n2ccc(=NC(=O)c3ccccc3)cc2)cc1 | – | – | – | – | – | 24.6
CCNC(=O)C1(C)CCCN1C(=O)c1ccc(C#N)cc1 (stereo not drawn) | – | – | – | – | 63.3 | ·
Cc1ccc(NC(=O)c2cc(-c3ccccc3O)n[nH]2)cc1Cl | – | – | – | – | – | 26.2
O=C(N/N=C\c1ccncc1)c1ccc(Br)s1 | – | – | – | – | 41 | –
CC(=O)Nc1ccc(/C=N/NC(=O)CCN2CCN(c3ccccc3)CC2)cc1 | – | – | – | – | – | 33
CC(C)(C)NC(=O)c1ccc2c(c1)C1C3CCC(C3)C1C(c1ccccc1)N2 (stereo not drawn) | – | – | – | – | – | –
COc1cc(NC(=O)COc2ccc(Cl)cc2)ccc1-c1cc2ccccc2oc1=O | – | – | – | – | – | 10.2
O=C(NCCN1CCOCC1)C(=O)c1c[nH]c2ccccc12 | – | – | – | – | – | –
N#CCC(=O)N/N=C/c1cc(Br)ccc1OCc1cccc2ccccc12 | – | – | – | – | – | 20
COc1ccc(C(=O)Nc2cccc(C)c2)cc1 | – | – | – | – | – | 17
O=C(Nc1ccc(Cl)cc1)OCCN1CCOCC1 | – | – | – | – | – | –
CN(C)S(=O)(=O)Oc1cccc(C(=O)Nc2cccc(Cl)c2)c1 | – | – | – | – | – | –
SMILES | ADAM10 inh | ADAM17 inh | MT1-MMP act inh | MPTP inh | SKN-1 inh | GRIN3A LBD mod
N/C(=N\OC(=O)c1ccc(Br)o1)c1cccnc1 | – | – | – | – | 42 | –
C/C(=N\OC(=O)NC(C)C)c1sc(-c2ccc(Cl)cc2)nc1C | – | – | – | – | – | –
Cc1nn2cc(-c3ccc(-c4ccccc4)cc3)nc2s1 | – | – | – | – | – | –
COc1ccc(NC(=O)c2cccc3ccccc23)cc1 | – | – | – | – | – | 22
O=C(c1ccc2c(c1)[nH]c(=S)n1c3ccccc3nc21)N1CCN(c2ncccn2)CC1 | – | – | – | – | – | 11.1
Cc1ccc(CNC(=O)CO/N=C/c2ccc(C(C)(C)C)cc2)cc1 | – | – | – | – | – | –
Nc1nnc(SCC(=O)Nc2cccc(Cl)c2)s1 | – | – | – | – | – | –
COC(=O)C[C@H]1N(S(=O)(=O)c2ccc(C)cc2)C(C(C)C)CC1(C(=O)OC)C(=O)OC (stereo partly drawn) | – | – | – | – | – | ·
COc1cccc(CC(=O)N2CCN(C(=O)C(=O)c3ccc(OC)c(OC)c3)CC2)c1 | – | – | · | · | · | ·
Cc1ccc2c(c1)c(C)c(C)n2CC(O)Cn1nnc2ccccc21 (stereo not drawn) | – | – | – | – | 60.3 | –

Bioassay records deposited in PubChem by several laboratories.
